Reference: ChEMBL document CHEMBL1806382, “Special ergolines efficiently inhibit the chemokine receptor CXCR3 in blood” (Bioorg Med Chem Lett, 2011)

Tests used:
[1] = biological target: T1, C-X-C chemokine receptor type 3 (Homo sapiens, UniProt P49682); experiment: Displacement of radiolabeled CXCL11 from human CXCR3 expressed in CHO cells by scintillation proximity assay; assay type: cell-based
T1 sequence (P49682 whole entry): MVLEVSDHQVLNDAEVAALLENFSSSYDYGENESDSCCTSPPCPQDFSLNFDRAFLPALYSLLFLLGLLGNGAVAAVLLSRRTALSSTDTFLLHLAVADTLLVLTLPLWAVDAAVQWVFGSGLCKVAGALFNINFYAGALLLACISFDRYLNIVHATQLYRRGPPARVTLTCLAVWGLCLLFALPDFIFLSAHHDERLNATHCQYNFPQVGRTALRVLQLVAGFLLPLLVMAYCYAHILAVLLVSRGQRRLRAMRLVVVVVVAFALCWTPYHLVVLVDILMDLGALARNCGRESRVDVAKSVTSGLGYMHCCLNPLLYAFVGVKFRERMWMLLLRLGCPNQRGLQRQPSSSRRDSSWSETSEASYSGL

[2] = biological target: T1, C-X-C chemokine receptor type 3; experiment: Antagonist activity at human CXCR3 expressed in mouse L1.2 cells assessed as inhibition of ITAC-induced calcium mobilization by FLIPR assay; assay type: functional, cell-based
[3] = biological target: T2, C-X-C chemokine receptor type 3 (Mus musculus, UniProt O88410); experiment: Antagonist activity at mouse CXCR3 expressed in mouse L1.2 cells assessed as inhibition of ITAC-induced calcium mobilization by FLIPR assay; assay type: functional, cell-based
T2 sequence (O88410 whole entry): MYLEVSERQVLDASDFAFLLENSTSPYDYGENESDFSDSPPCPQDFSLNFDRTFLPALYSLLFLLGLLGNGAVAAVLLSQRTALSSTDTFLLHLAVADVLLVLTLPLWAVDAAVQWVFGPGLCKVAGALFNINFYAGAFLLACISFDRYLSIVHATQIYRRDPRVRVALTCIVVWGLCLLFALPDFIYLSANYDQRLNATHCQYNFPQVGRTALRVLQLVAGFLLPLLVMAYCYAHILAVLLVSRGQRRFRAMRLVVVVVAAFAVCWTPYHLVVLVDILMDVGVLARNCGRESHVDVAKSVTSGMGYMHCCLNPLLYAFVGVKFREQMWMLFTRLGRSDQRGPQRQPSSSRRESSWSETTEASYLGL

[4] = biological target: T3, C-X-C chemokine receptor type 3 (Rattus norvegicus, UniProt Q9JII9); experiment: Ex vivo receptor occupancy of CXCR3 in rat blood assessed as inhibition of ITAC binding after 1 hr by flow cytometry
T3 sequence (Q9JII9 whole entry): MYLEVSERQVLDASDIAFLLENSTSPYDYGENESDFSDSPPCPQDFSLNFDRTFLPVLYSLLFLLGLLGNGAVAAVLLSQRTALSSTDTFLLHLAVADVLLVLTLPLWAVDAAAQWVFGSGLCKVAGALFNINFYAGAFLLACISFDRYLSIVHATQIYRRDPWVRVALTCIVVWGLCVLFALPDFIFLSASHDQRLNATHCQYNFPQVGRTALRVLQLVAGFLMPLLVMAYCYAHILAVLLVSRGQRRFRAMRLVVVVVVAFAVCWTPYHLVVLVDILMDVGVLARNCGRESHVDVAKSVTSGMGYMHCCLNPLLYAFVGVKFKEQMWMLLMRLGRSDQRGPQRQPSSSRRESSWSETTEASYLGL
Procedure, shortened: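 Blood samples were pre-incubated with inhibitor, then I-TAC was added and incubation continued for 1 h at 37 °C. Samples were stained with fluorescence-labelled anti-CXCR3 antibodies, and lymphocyte fluorescence was read by flow cytometry. Restoration of anti-CXCR3 staining was compared with samples not given I-TAC. IC50 is the concentration giving 50% inhibition of I-TAC binding to CXCR3.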

NC(=O)[C@@H]1C=C2c3cccc4[nH]cc(c34)C[C@H]2N(C(=O)Nc2ccccc2)C1
IC50 [1]: > 10000 nM

CCNC(=O)[C@@H]1C=C2c3cccc4[nH]cc(c34)C[C@H]2N(C(=O)Nc2ccccc2)C1
IC50 [2]: 71 nM | IC50 [3]: 90 nM | IC50 [1]: 379 nM

CN(C)C(=O)[C@@H]1C=C2c3cccc4[nH]cc(c34)C[C@H]2N(C(=O)Nc2ccccc2)C1
IC50 [2]: 10 nM | IC50 [3]: 10 nM | IC50 [1]: 28 nM

COCCN(CCOC)C(=O)[C@@H]1C=C2c3cccc4[nH]cc(c34)C[C@H]2N(C(=O)Nc2ccccc2)C1
IC50 [2]: 187 nM | IC50 [3]: 437 nM | IC50 [1]: 305 nM

CN(CCO)C(=O)[C@@H]1C=C2c3cccc4[nH]cc(c34)C[C@H]2N(C(=O)Nc2ccccc2)C1
IC50 [2]: 12 nM | IC50 [3]: 9 nM | IC50 [1]: 66 nM

O=C([C@@H]1C=C2c3cccc4[nH]cc(c34)C[C@H]2N(C(=O)Nc2ccccc2)C1)N1CCC1
IC50 [3]: 14 nM

O=C([C@@H]1C=C2c3cccc4[nH]cc(c34)C[C@H]2N(C(=O)Nc2ccccc2)C1)N1CCCCCC1
IC50 [2]: 14 nM | IC50 [3]: 13 nM | IC50 [1]: 81 nM

O=C([C@@H]1C=C2c3cccc4[nH]cc(c34)C[C@H]2N(C(=O)Nc2ccccc2)C1)N1CC=CC1
IC50 [2]: 3 nM | IC50 [3]: 3 nM | IC50 [1]: 17 nM

O=C([C@@H]1C=C2c3cccc4[nH]cc(c34)C[C@H]2N(C(=O)Nc2ccccc2)C1)N1C=CCCC1
IC50 [2]: 4 nM | IC50 [3]: 2 nM | IC50 [1]: 12 nM

O=C([C@@H]1C=C2c3cccc4[nH]cc(c34)C[C@H]2N(C(=O)Nc2ccccc2)C1)N1CCNCC1
IC50 [2]: 457 nM | IC50 [3]: 1730 nM | IC50 [1]: 1010 nM

O=C1CN(C(=O)[C@@H]2C=C3c4cccc5[nH]cc(c45)C[C@H]3N(C(=O)Nc3ccccc3)C2)CCN1
IC50 [2]: 74 nM | IC50 [1]: 255 nM

CN1CCN(C(=O)[C@@H]2C=C3c4cccc5[nH]cc(c45)C[C@H]3N(C(=O)Nc3ccccc3)C2)CC1
IC50 [2]: 83 nM | IC50 [3]: 112 nM | IC50 [1]: 131 nM

CC(=O)N1CCN(C(=O)[C@@H]2C=C3c4cccc5[nH]cc(c45)C[C@H]3N(C(=O)Nc3ccccc3)C2)CC1
IC50 [2]: 286 nM | IC50 [1]: 825 nM

O=C([C@@H]1C=C2c3cccc4[nH]cc(c34)C[C@H]2N(C(=O)Nc2ccccc2)C1)N1CCOCC1
IC50 [3]: 12 nM | IC50 [1]: 22 nM

CC1CN(C(=O)[C@@H]2C=C3c4cccc5[nH]cc(c45)C[C@H]3N(C(=O)Nc3ccccc3)C2)CC(C)O1 (stereo partly drawn)
IC50 [2]: 216 nM | IC50 [1]: 1160 nM

O=C([C@@H]1C=C2c3cccc4[nH]cc(c34)C[C@H]2N(C(=O)Nc2ccccc2)C1)N1CCS(=O)(=O)CC1
IC50 [2]: 67 nM | IC50 [3]: 534 nM | IC50 [1]: 400 nM

O=C([C@@H]1C=C2c3cccc4[nH]cc(c34)C[C@H]2N(C(=O)Nc2ccccc2)C1)N1CC[C@@H](O)[C@@H](O)C1
IC50 [2]: 200 nM | IC50 [3]: 40 nM | IC50 [1]: 50 nM

O=C([C@@H]1C=C2c3cccc4[nH]cc(c34)C[C@H]2N(C(=O)Nc2ccccc2)C1)N1CC[C@@H](O)C1
IC50 [2]: 22 nM | IC50 [1]: 61 nM

O=C([C@@H]1C=C2c3cccc4[nH]cc(c34)C[C@H]2N(C(=O)Nc2ccccc2)C1)N1CC[C@H](O)C1
IC50 [2]: 12 nM | IC50 [3]: 19 nM | IC50 [1]: 47 nM

O=C([C@@H]1C=C2c3cccc4[nH]cc(c34)C[C@H]2N(C(=O)Nc2ccccc2F)C1)N1CCCC1
IC50 [3]: 16 nM

O=C([C@@H]1C=C2c3cccc4[nH]cc(c34)C[C@H]2N(C(=O)Nc2cccc(F)c2)C1)N1CCCC1
IC50 [2]: 3 nM | IC50 [3]: 2 nM | IC50 [1]: 4 nM

O=C([C@@H]1C=C2c3cccc4[nH]cc(c34)C[C@H]2N(C(=O)Nc2ccc(F)cc2)C1)N1CCCC1
IC50 [2]: 4 nM | IC50 [3]: 4 nM | IC50 [1]: 7 nM

COc1ccccc1NC(=O)N1C[C@H](C(=O)N2CCCC2)C=C2c3cccc4[nH]cc(c34)C[C@H]21
IC50 [2]: 60 nM | IC50 [1]: 523 nM

COc1cccc(NC(=O)N2C[C@H](C(=O)N3CCCC3)C=C3c4cccc5[nH]cc(c45)C[C@H]32)c1
IC50 [2]: 27 nM | IC50 [3]: 74 nM | IC50 [1]: 278 nM

COc1ccc(NC(=O)N2C[C@H](C(=O)N3CCCC3)C=C3c4cccc5[nH]cc(c45)C[C@H]32)cc1
IC50 [2]: 89 nM | IC50 [1]: 393 nM

CN(C)Cc1ccccc1NC(=O)N1C[C@H](C(=O)N2CCCC2)C=C2c3cccc4[nH]cc(c34)C[C@H]21
IC50 [2]: > 10000 nM

CN(C)Cc1cccc(NC(=O)N2C[C@H](C(=O)N3CCCC3)C=C3c4cccc5[nH]cc(c45)C[C@H]32)c1
IC50 [2]: 6200 nM

CN(C)Cc1ccc(NC(=O)N2C[C@H](C(=O)N3CCCC3)C=C3c4cccc5[nH]cc(c45)C[C@H]32)cc1
IC50 [2]: 5400 nM

O=C([C@@H]1C=C2c3cccc4[nH]cc(c34)C[C@H]2N(C(=O)Nc2ccsc2)C1)N1CCCC1
IC50 [2]: 7 nM | IC50 [3]: 11 nM | IC50 [1]: 26 nM

O=C([C@@H]1C=C2c3cccc4[nH]cc(c34)C[C@H]2N(C(=O)Nc2cccs2)C1)N1CCCC1
IC50 [2]: 8 nM | IC50 [3]: 10 nM | IC50 [1]: 37 nM

O=C([C@@H]1C=C2c3cccc4[nH]cc(c34)C[C@H]2N(C(=O)Nc2cc[nH]c2)C1)N1CCCC1
IC50 [2]: > 10000 nM | IC50 [1]: > 10000 nM

O=C([C@@H]1C=C2c3cccc4[nH]cc(c34)C[C@H]2N(C(=O)NC2CCCC2)C1)N1CCCC1
IC50 [2]: 73 nM | IC50 [3]: 81 nM | IC50 [1]: 160 nM

O=C([C@@H]1C=C2c3cccc4[nH]cc(c34)C[C@H]2N(C(=O)NC2CCCCC2)C1)N1CCCC1
IC50 [2]: 11 nM | IC50 [3]: 31 nM | IC50 [1]: 24 nM

O=C([C@@H]1C=C2c3cccc4[nH]cc(c34)C[C@H]2N(C(=O)NC2CCCCCC2)C1)N1CCCC1
IC50 [2]: 14 nM | IC50 [3]: 16 nM | IC50 [1]: 28 nM

O=C([C@@H]1C=C2c3cccc4[nH]cc(c34)C[C@H]2N(C(=O)NC2CCC(O)CC2)C1)N1CCCC1 (stereo partly drawn)
IC50 [2]: 9480 nM | IC50 [1]: > 10000 nM

CNC(=O)N1C[C@H](C(=O)N2CCCC2)C=C2c3cccc4[nH]cc(c34)C[C@H]21
IC50 [2]: > 10000 nM | IC50 [1]: > 10000 nM

CN(C)CCCNC(=O)N1C[C@H](C(=O)N2CCCC2)C=C2c3cccc4[nH]cc(c34)C[C@H]21
IC50 [2]: > 10000 nM

O=C([C@@H]1C=C2c3cccc4[nH]cc(c34)C[C@H]2N(C(=O)NCc2ccccc2)C1)N1CCCC1
IC50 [2]: 2200 nM | IC50 [1]: 2200 nM

O=C([C@@H]1C=C2c3cccc4[nH]cc(c34)C[C@H]2N(C(=O)NCc2ccco2)C1)N1CCCC1
IC50 [2]: 10000 nM | IC50 [1]: 2600 nM

O=C([C@@H]1C=C2c3cccc4[nH]cc(c34)C[C@H]2N(C(=O)c2ccccc2)C1)N1CCCC1
IC50 [2]: 6120 nM | IC50 [1]: > 10000 nM

O=C([C@@H]1C=C2c3cccc4[nH]cc(c34)C[C@H]2N(C(=O)Cc2ccccc2)C1)N1CCCC1
IC50 [2]: 170 nM | IC50 [1]: 427 nM

CC(C)OC(=O)Cn1cc2c3c(cccc31)C1=C[C@@H](C(=O)N3CCCC3)CN(C(=O)Nc3ccccc3)[C@@H]1C2
IC50 [3]: 53 nM

O=C([C@@H]1C=C2c3cccc4c3c(cn4CCN3CCCC3)C[C@H]2N(C(=O)Nc2ccccc2)C1)N1CCCC1
IC50 [2]: 3 nM | IC50 [4]: 14 nM | IC50 [3]: 2 nM | IC50 [1]: 3 nM

O=C([C@@H]1C=C2c3cccc4c3c(cn4CCN3CCCCC3)C[C@H]2N(C(=O)Nc2ccccc2)C1)N1CCCC1
IC50 [2]: 5 nM | IC50 [4]: 16 nM | IC50 [3]: 3 nM | IC50 [1]: 2 nM

CN1CCN(CCn2cc3c4c(cccc42)C2=C[C@@H](C(=O)N4CCCC4)CN(C(=O)Nc4ccccc4)[C@@H]2C3)CC1
IC50 [2]: 5 nM | IC50 [4]: 23 nM | IC50 [3]: 3 nM | IC50 [1]: 5 nM

O=C([C@@H]1C=C2c3cccc4c3c(cn4CCN3CCOCC3)C[C@H]2N(C(=O)Nc2ccccc2)C1)N1CCCC1
IC50 [2]: 8 nM | IC50 [4]: 40 nM | IC50 [3]: 5 nM | IC50 [1]: 24 nM

CCN(CC)C(=O)[C@@H]1C=C2c3cccc4[nH]cc(c34)C[C@H]2N(C(=O)Nc2ccccc2)C1
IC50 [1]: 51 nM
